Sampled rows, rich in hits. Any-hit rate of the full collection: about 2.8%.
PAFAH2 inh: inhibitors of human PAFAH2; inhibition, % at 3.39 µM; actives 0.99% (n = 340,000); recombinant PAFAH2, FP-rhodamine activity probe, fluorescence polarization; AID 492956; Q99487;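 active means inhibition above the mean over all tested compounds plus 3 SD, cut at about 30% in these data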;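 further: inhibitors block probe labeling of enzyme so polarization drops; 0% = enzyme with DMSO and 100% = wells lacking PAFAH2 protein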
pPAFAH FP inh: pPAFAH (human) enzyme inhibition; recombinant pPAFAH, FP-rhodamine probe fluorescence polarization; actives 1.5% (n = 330,000); Q13093; inhibition, % at 3.39 µM;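 active means inhibition above the mean inhibition across the screen plus 3 SD, cut at about 25% in these data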;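 further: inhibitors block binding of the rhodamine activity-based probe so polarization drops; 0% = enzyme with DMSO and 100% = wells lacking pPAFAH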
PAFAH1B3 FP inh: inhibitors of human PAFAH1B3 | actives 0.28% (n = 340,000) | AID 492972 | inhibition, % at 3.39 µM | recombinant PAFAH1B3, FP-rhodamine probe, fluorescence polarization;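 active means inhibition above the screen-wide average of all tested compounds plus 3 SD, cut at about 25% in these data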;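 further: 0% = enzyme with DMSO only and 100% = wells lacking PAFAH1B3 protein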
ASAP1 GAP inh: blocks human ASAP1-stimulated Arf1 GTP hydrolysis | inhibition, % at 16.5 µM | Q9ULH1 | actives 0.19% (n = 360,000) | GDP FP detection; in the data active means inhibition above about 25%;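 further: 0% = vehicle with enzyme and substrate and 100% = no enzyme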
Target sequence (Q9ULH1 325-724 limits assumed): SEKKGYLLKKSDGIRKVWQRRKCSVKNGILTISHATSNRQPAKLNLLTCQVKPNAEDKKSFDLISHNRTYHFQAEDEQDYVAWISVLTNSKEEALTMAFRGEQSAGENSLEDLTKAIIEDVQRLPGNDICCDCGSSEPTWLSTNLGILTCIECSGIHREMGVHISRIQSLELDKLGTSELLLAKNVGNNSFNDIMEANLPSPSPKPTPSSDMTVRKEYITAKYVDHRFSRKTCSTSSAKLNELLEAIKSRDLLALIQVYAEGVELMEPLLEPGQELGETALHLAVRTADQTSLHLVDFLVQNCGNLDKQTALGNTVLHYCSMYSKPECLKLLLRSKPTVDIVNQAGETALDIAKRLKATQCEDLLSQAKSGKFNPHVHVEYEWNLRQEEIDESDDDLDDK
ARFGAP1 inh: inhibits rat ARF GTPase activating protein 1. inhibition, % at 16.5 µM. AID 651572. Arfgap1-stimulated ARF1 GTP hydrolysis, GDP FP detection. Q62848. actives 0.26% (n = 360,000);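 active means inhibition above a per-plate limit, mean inhibition of low control wells plus 3 SD, cut at about 25% in these data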;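 further: 0% = DMSO wells with enzyme and 100% = wells lacking Arfgap1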
Target sequence (Q62848 1-136 limits assumed): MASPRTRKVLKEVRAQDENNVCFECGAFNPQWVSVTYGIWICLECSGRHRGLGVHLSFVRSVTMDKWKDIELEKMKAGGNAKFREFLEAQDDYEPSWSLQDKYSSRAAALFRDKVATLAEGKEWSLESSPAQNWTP
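Material: truncated rat Arfgap1 GAP domain; Incubation: compound-enzyme preincubation 20 min, reaction 120 min, detection 60 min, 25 °C; Read-out: percent inhibition of Arfgap1-stimulated GTP hydrolysis; Technique: FP, GDP Alexa 633 tracer displaced from anti-GDP antibody, 620/688 nm; Controls: No-Arfgap1 wells (100%) versus DMSO full-reaction wells (0%); Replication: single well per compound.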
PAFAH1B2 inh: inhibitors of human PAFAH1B2 | recombinant PAFAH1B2, FP-rhodamine activity probe, fluorescence polarization | inhibition, % at 3.39 µM | actives 1.2% (n = 340,000) | P68402;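 active means inhibition above the mean of all tested compounds plus 3 SD, cut at about 24% in these data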;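 further: 0% = enzyme with DMSO and 100% = wells lacking PAFAH1B2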
pPAFAH confirm: confirmation of human plasma PAF acetylhydrolase (pPAFAH) inhibitors | recombinant pPAFAH, FP-Rh probe fluorescence polarization | actives 72% (n = 2,300) | shares compounds with pPAFAH FP inh | inhibition, % at 3.39 µM;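 active means mean inhibition of the triplicate above the hit cutoff set for the earlier primary screen, cut at about 25% in these data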;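 further: 0% = enzyme with DMSO and 100% = wells lacking pPAFAH enzyme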
Active calls of the source: *; · = no result shown.

SMILES	PAFAH2 inh	pPAFAH FP inh	PAFAH1B3 FP inh	ASAP1 GAP inh	ARFGAP1 inh	PAFAH1B2 inh	pPAFAH confirm
O=C1c2ccccc2[C@@H]2C[C@@H](O)[C@H](Nc3cccc(Cl)n3)CCN12	69.0*	35.5*	9.3	-1.6	5.5	1.7	23.1
O=C1/C(=C/c2ccco2)SC(=S)N1C1CCS(=O)(=O)C1 (centres undefined)	4.4	57.3*	9.0	0.1	-8.6	-4.5	-0.3
CC(C)n1cc2c(N)ncnc2n1	-8.3	·	2.6	4.1	0.1	6.8	·
Nc1cc2nc3ccccc3oc-2cc1=O	4.2	36.0*	9.5	-11.5	·	4.0	7.9
Cc1ccc(C(C[N+](=O)[O-])Sc2ccc(N)cc2)cc1 (centres undefined)	-2.4	0.2	1.9	-4.2	9.2	10.3	·
O=C(Nc1cccc(S(=O)(=O)Nc2ccc(Cl)cc2)c1)c1ccc(Cl)nc1	-16.5	40.5*	-14.7	12.5	13.6	-0.6	34.4*
COCCSc1ccccc1C(=O)N1CCc2ccccc21	6.5	·	3.2	11.7	-5.8	-0.6	·
O=[N+]([O-])c1ccc(N/N=C/c2cccc(O)c2O)cc1	5.1	59.8*	31.5*	-1.9	3.6	10.6	56.5*
O=S(=O)(Nc1ccc2c(c1)nc1n2CCN(Cc2ccccc2)C1)c1ccc(Cl)cc1	4.2	38.4*	-3.1	6.6	7.6	32.8*	7.0
Cc1cc(C)c(S(=O)(=O)N(C)CC(=O)N2CCCCC2)c(C)c1	7.0	51.6*	0.1	1.7	5.4	-0.3	0.0
O=C(COC(=O)c1ccc[n+]([O-])c1)Nc1ccc([N+](=O)[O-])cc1C(F)(F)F	9.2	1.1	1.1	14.1	-4.5	6.8	·
N#CCCN(NC1=NS(=O)(=O)c2ccccc21)C(=O)c1ccccc1Br	-3.0	49.5*	2.8	·	·	5.8	3.0
COc1ccc(Cl)cc1NS(=O)(=O)c1ccc(OC)c(OC)c1	7.1	-1.1	4.4	-5.0	8.1	2.5	·
CNc1ccccc(-c2ccc3cc4c(cc3n2)OCO4)c1=O	4.2	83.9*	2.4	-3.4	4.0	-2.9	0.4
COc1ccc(CCNC(=O)C(=O)NCC2OCCN2S(=O)(=O)c2ccc(Cl)cc2)cc1OC (centres undefined)	-2.1	5.1	-4.1	-8.9	-7.1	6.7	·
Oc1ccc(-c2csc(Nc3cccc4ccccc34)n2)cc1O	15.8	72.4*	7.2	21.5	11.1	2.1	66.2*
O=C(COC(=O)c1ccc(O)cc1)Nc1cc(S(=O)(=O)N2CCOCC2)ccc1N1CCOCC1	·	·	·	-18.5	-3.4	·	·
CC1(c2nnnn2-c2ccc3c(c2)OCCO3)CCC(=O)N1CC(F)(F)F (centres undefined)	·	·	·	-9.8	20.8	·	·
Cc1c(Cl)cccc1NS(=O)(=O)c1ccc2c(c1)C1C=CCC1C(c1ccc(C(=O)O)cc1)N2 (centres undefined)	59.5*	91.8*	36.8*	·	·	29.7*	88.5*
c1ccc(Nc2nc3ccccc3[nH]2)nc1	3.6	35.7*	5.7	-1.6	-1.6	3.1	-2.2
COc1ccc2oc(C(=O)OCC(=O)NC3CCS(=O)(=O)C3)c(C)c2c1 (centres undefined)	·	·	·	-7.6	6.5	·	·
CC(C)C1C(=O)N(Cc2cn(CCC3OCCCO3)nn2)CCS(=O)(=O)N1Cc1ccc(-c2ccc(F)nc2)cc1 (centres undefined)	·	·	·	-0.8	3.7	·	·
CCN(C(=O)C(C)N1C(=O)/C(=C/c2ccco2)SC1=S)C1CCS(=O)(=O)C1 (centres undefined)	0.0	44.4*	8.5	-6.9	-13.2	0.1	6.9
Nc1ccc(N2CCN(CCCCN3C(=O)C4CCCN4C3=O)CC2)cc1 (centres undefined)	6.2	70.0*	4.6	3.9	-5.8	0.3	12.7
Cc1ccc(CNC(=O)Cn2cnc(S(=O)(=O)N3CCC(C)CC3)c2)o1	5.4	5.2	5.6	0.9	1.8	0.7	·
SMILES	PAFAH2 inh	pPAFAH FP inh	PAFAH1B3 FP inh	ASAP1 GAP inh	ARFGAP1 inh	PAFAH1B2 inh	pPAFAH confirm
C[C@H](CO)N1C[C@H](C)[C@@H](CN(C)C(=O)Nc2ccc(C(C)(C)C)cc2)OCc2cn(nn2)CCCC1=O	·	·	·	-15.2	1.4	·	·
O=C(Oc1nsnc1N1CCCCC1)N1CCOCC1	27.6	79.3*	6.6	9.4	7.8	5.2	73.5*
COc1ccccc1/C=N/NC(=O)c1cc2c(ccc3ccccc32)o1	-12.7	0.8	0.4	13.9	-8.1	0.6	·
COC(=O)c1ccc(-n2c(C)cc(/C=N/Nc3nc(C)cc(=O)[nH]3)c2C)cc1	4.3	66.5*	7.0	2.6	3.0	0.8	89.3*
CCCCC(=O)N(C)c1c(CC)nc2c(OCCOc3ccccc3)cccn12	·	·	·	-8.9	2.0	·	·
COCCNc1nc(NCc2ccc(C(C)C)cc2)c2sccc2n1	·	·	·	3.7	1.2	·	·
CCn1nc(NS(=O)(=O)c2ccccc2[N+](=O)[O-])c2cc3cccc(C)c3nc21	10.2	17.1	8.1	8.3	3.5	6.7	·
O=C(NNC1=NS(=O)(=O)c2ccccc21)c1ccccc1Cl	-8.1	1.4	-1.5	2.6	1.7	1.2	·
CC(=O)Nc1ccc(NC(=O)COC(=O)/C=C/c2ccc3c(c2)OCO3)cc1	-6.5	-0.4	2.3	-1.2	3.6	0.8	·
Cc1ccc(SCC(=O)NC2CCCCCC2)cc1	-3.3	0.0	-6.5	-7.9	8.6	22.1	·
O=C(O)c1cc(O)c2c(c1)C(=O)c1cccc(O)c1C2=O	34.0*	36.0*	13.0	-3.3	5.3	14.3	14.5
COc1cccc(C(=O)OCC(=O)c2c(N)n(C)c(=O)n(C)c2=O)c1	0.0	-3.7	1.4	-9.3	0.6	5.0	·
CCN(CC)c1ccc(/C=N/NC(=O)c2cccc(S(=O)(=O)Nc3ccccc3OC)c2)c(O)c1	8.7	47.7*	17.6	4.2	6.0	15.2	65.2*
CCCN1CCc2nc(SCC(=O)Nc3ccc(C)c(Cl)c3)[nH]c(=O)c2C1	2.9	3.3	0.3	2.0	-9.3	3.4	·
Oc1cccc(C=NCc2ccccc2)c1O	8.7	57.4*	22.4	12.9	-3.3	5.7	5.1
COc1ccc(-c2csc(Nc3ccc(S(N)(=O)=O)cc3)n2)cc1	1.1	14.9	5.9	10.6	-3.8	-0.2	·
O=S(=O)(c1cccs1)N1CN(Cc2ccco2)c2nc3ccccc3nc21	1.8	46.4*	3.2	-8.4	-3.5	5.2	15.9
COc1ccc(COC(=O)c2cc([N+](=O)[O-])ccc2N2CCOCC2)cc1F	-2.0	43.5*	1.7	-7.0	2.2	-0.9	8.4

Bioassay records as filed in PubChem.
